Measured values reported in ChEMBL document CHEMBL3244301, “Novel analgesic-antiinflammatory salicylates” (J Med Chem, 1978).
≈ marks a conversion by molar mass, not a printed value. Calls of active or inactive are those of the source. The rule behind the calls is not given here.

Legend:
[1] = test system: Rattus norvegicus; assay: Antiinflammatory activity against carrageenan-induced foot edema in rat administered via gastric gavage; type: functional; details: po
Summary of the method: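 Rats, six per dose level, received drug as an aqueous suspension by gastric gavage before carrageenan-induced foot edema was measured. The highest dose given was 400 mg/kg.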

[2] = test system: Rattus norvegicus; assay: Antiinflammatory activity against carrageenan-induced foot edema in rat at 400 mg/kg administered via gastric gavage; type: functional, organism-based; set-up: dose 400 mg/kg
Summary of the method: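 Carrageenan-induced foot edema in rats. Drugs were given as an aqueous suspension by gastric gavage to six rats at each dose level.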

[3] = target: Cyclooxygenase (Homo sapiens) (UniProt P35354+P23219)
[4] = test system: Rattus norvegicus; assay: Toxicity in po dosed rat assessed as gastric hemorrhage; type: organism-based, Stomach; details: in vivo
[5] = test system: Rattus norvegicus; assay: Antipyretic activity in po dosed rat; type: functional
[6] = test system: Rattus norvegicus; assay: Toxicity in rat assessed as intestinal perforating ulcer at 1024 mg/kg, po; type: organism-based; set-up: dose 1024 mg/kg, route oral; details: in vivo
[7] = test system: Rattus norvegicus; assay: Analgesic activity in po dosed rat assessed as inhibition of yeast-induced inflammatory pain; type: functional
[8] = test system: Rattus norvegicus; assay: Analgesic activity in po dosed rat assessed as inhibition of adjuvant-induced arthritis pain; type: functional
[9] = test system: Canis familiaris; assay: Analgesic activity in po dosed dog knee joint pain model; type: functional; details: Canis lupus familiaris
[10] = Plasma concentration in human at 250 mg, po after 2 hrs
[11] = test system: Rattus norvegicus; assay: Toxicity in rat assessed as gastric hemorrhage at 256 mg/kg, po; type: organism-based, Stomach; set-up: dose 256 mg/kg, route oral; details: in vivo
[12] = Plasma concentration in human at 500 mg, po after 2 hrs
[13] = Drug excretion in human urine after 96 hrs; type: ADME, tissue-based; details: read-out: Drug excretion
[14] = test system: Rattus norvegicus; assay: Toxicity in po dosed rat assessed as intestinal perforating ulcer; type: organism-based; details: in vivo

**Q.** Which ED50 [1] does the source give for O=C(O)c1cc(-c2ccccc2)ccc1O here?
**A.** 54 mg/kg

**Q.** Which ED50 [1] does the source give for O=C(O)c1cc(-c2ccc(F)cc2)ccc1O here?
**A.** 14 mg/kg

**Q.** Which ED50 [1] does the source give for O=C(O)c1cc(-c2ccccc2)cc(F)c1O here?
**A.** 110 mg/kg

**Q.** For O=C(O)c1ccc(F)cc1O, which ED50 [1] is on record?
**A.** 400 mg/kg

**Q.** For O=C(O)c1cc(F)ccc1O, which ED50 [1] is on record?
**A.** 120 mg/kg

**Q.** With O=C(O)c1cccc(-c2ccccc2)c1O as the molecule, how does the ED50 [1] read?
**A.** 130 mg/kg

**Q.** With O=C(O)c1cccc(F)c1O as the molecule, how does the ED50 [1] read?
**A.** 90 mg/kg

**Q.** Which ED50 [1] does the source give for CC(=O)Oc1c(F)cccc1C(=O)O here?
**A.** 281 mg/kg

**Q.** With CC(=O)Oc1ccc(-c2ccccc2)cc1C(=O)O as the molecule, how does the ED50 [1] read?
**A.** 170 mg/kg

**Q.** With CCCCOC(=O)Oc1ccc(-c2ccc(F)cc2)cc1C(=O)O as the molecule, how does the ED50 [1] read?
**A.** 25 mg/kg

**Q.** With O=C(O)c1cc(-c2ccc(Cl)cc2)ccc1O as the molecule, how does the ED50 [1] read?
**A.** 24 mg/kg

**Q.** Which ED50 [1] does the source give for O=C(O)c1cc(-c2cccc(F)c2)ccc1O here?
**A.** 40 mg/kg

**Q.** For Cc1cc(F)ccc1-c1ccc(O)c(C(=O)O)c1, which ED50 [1] is on record?
**A.** 76 mg/kg

**Q.** With CCOC(=O)Oc1ccc(-c2ccc(F)cc2F)cc1C(=O)O as the molecule, how does the ED50 [1] read?
**A.** 30 mg/kg

**Q.** Which ED50 [1] does the source give for CCCCOC(=O)Oc1ccc(-c2ccc(F)cc2F)cc1C(=O)O here?
**A.** 12 mg/kg

**Q.** Which ED50 [1] does the source give for O=C(O)c1cc(-c2c(F)c(F)c(F)c(F)c2F)ccc1O here?
**A.** 20 mg/kg

**Q.** With O=C(O)c1cc(-c2ccc(C(F)(F)F)cc2)ccc1O as the molecule, how does the ED50 [1] read?
**A.** 50 mg/kg

**Q.** With O=C(O)c1cc(-c2ccc(I)cc2)ccc1O as the molecule, how does the ED50 [1] read?
**A.** 120 mg/kg

**Q.** For Cc1cc(-c2ccccc2)cc(C(=O)O)c1O, which ED50 [1] is on record?
**A.** 60 mg/kg

**Q.** For Cc1cc(-c2ccc(F)cc2)cc(C(=O)O)c1O, which ED50 [1] is on record?
**A.** 60 mg/kg

**Q.** For O=C(O)c1ccc(-c2ccc(F)cc2)cc1O, which ED50 [1] is on record?
**A.** 400 mg/kg

**Q.** With O=C(O)c1cc(-c2ccccc2F)ccc1O as the molecule, how does the ED50 [1] read?
**A.** 20 mg/kg

**Q.** With CC(=O)Oc1ccc(-c2ccc(F)cc2F)cc1C(=O)O as the molecule, how does the ED50 [1] read?
**A.** 27 mg/kg

**Q.** Which ED50 [1] does the source give for O=C(O)c1ccc(-c2ccccc2)cc1O here?
**A.** 150 mg/kg

**Q.** For CCCc1cc(-c2ccc(F)cc2)cc(C(=O)O)c1O, which Activity [2] is on record?
**A.** inactive

**Q.** For COc1cc(-c2ccc(O)c(C(=O)O)c2)ccc1F, which Activity [2] is on record?
**A.** inactive

**Q.** With Cc1cc(-c2ccc(O)c(C(=O)O)c2)ccc1F as the molecule, how does the Activity [2] read?
**A.** inactive

**Q.** For O=C(O)c1c(O)cccc1-c1ccccc1, which Activity [2] is on record?
**A.** inactive

**Q.** For O=C(O)c1c(O)cccc1F, which Activity [2] is on record?
**A.** inactive

**Q.** With O=C(O)c1cc(-c2ccccc2)c(Cl)cc1O as the molecule, how does the Activity [2] read?
**A.** inactive

**Q.** For O=C(O)c1cc(C2CCCCC2)ccc1O, which Activity [2] is on record?
**A.** inactive

**Q.** With O=C(O)c1ccc(C(F)(F)F)cc1O as the molecule, how does the Activity [2] read?
**A.** inactive

**Q.** For O=C(O)c1cccc(-c2ccc(Cl)cc2)c1O, which Activity [2] is on record?
**A.** inactive

**Q.** With CC(=O)Oc1ccccc1C(=O)O [ASPIRIN] as the molecule, how does the ED50 [3] read?
**A.** 13 µg/mL (≈ 72.2 µM)

**Q.** What about the ED50 [4] of the same molecule?
**A.** 81 mg/kg

**Q.** And the ED50 [5]?
**A.** 40 mg/kg

**Q.** And the Activity [6]?
**A.** Non-toxic

**Q.** What about the ED50 [7] of the same molecule?
**A.** 87 mg/kg

**Q.** And the ED50 [8]?
**A.** 78 mg/kg

**Q.** And the ED50 [1]?
**A.** 89 mg/kg

**Q.** What about the ED50 [9] of the same molecule?
**A.** 68 mg/kg

**Q.** With O=C(O)c1cc(-c2ccc(F)cc2F)ccc1O [DIFLUNISAL] as the molecule, how does the concentration at 2 h [10] read?
**A.** 30 µg/mL

**Q.** And the Activity [11]?
**A.** Non-toxic

**Q.** And the ED50 [3]?
**A.** 0.6 µg/mL (≈ 2.4 µM)

**Q.** And the ED50 [5]?
**A.** 27.8 mg/kg

**Q.** And the ED50 [7]?
**A.** 4.6 mg/kg

**Q.** And the concentration at 2 h [12]?
**A.** 99 µg/mL

**Q.** And the ED50 [8]?
**A.** 10.4 mg/kg

**Q.** And the dose excreted at 96 h [13]?
**A.** 95%

**Q.** What about the ED50 [1] of the same molecule?
**A.** 9.8 mg/kg

**Q.** And the ED50 [9]?
**A.** 24 mg/kg

**Q.** What about the ED50 [14] of the same molecule?
**A.** 520 mg/kg

**Q.** Which results are given for CC(=O)Oc1ccc(-c2ccc(F)cc2)cc1C(=O)O [FLUFENISAL]?
**A.** ED50 [3]: 10 µg/mL (≈ 36.5 µM); ED50 [4]: > 512 mg/kg; ED50 [5]: 160 mg/kg; ED50 [7]: 35 mg/kg; ED50 [8]: 40 mg/kg; ED50 [1]: 24 mg/kg; ED50 [14]: > 512 mg/kg

**Q.** With CC(C)Cc1ccc(C(C)C(=O)O)cc1 (centres undefined) [IBUPROFEN] as the molecule, how does the ED50 [4] read?
**A.** < 16 mg/kg

**Q.** And the ED50 [5]?
**A.** 5.9 mg/kg

**Q.** And the ED50 [7]?
**A.** 2.6 mg/kg

**Q.** And the ED50 [8]?
**A.** 28 mg/kg

**Q.** What about the ED50 [14] of the same molecule?
**A.** < 256 mg/kg

**Q.** For COc1ccc2c(c1)c(CC(=O)O)c(C)n2C(=O)c1ccc(Cl)cc1 [INDOMETHACIN], which ED50 [4] is on record?
**A.** 5.4 mg/kg

**Q.** And the ED50 [5]?
**A.** 1.8 mg/kg

**Q.** And the ED50 [7]?
**A.** 2.2 mg/kg

**Q.** What about the ED50 [8] of the same molecule?
**A.** 0.27 mg/kg

**Q.** What about the ED50 [9] of the same molecule?
**A.** 1.7 mg/kg

**Q.** And the ED50 [14]?
**A.** 5.2 mg/kg

**Q.** With O=C(O)c1ccccc1O [SALICYLIC ACID] as the molecule, how does the ED50 [1] read?
**A.** 77 mg/kg

**Q.** For CC1=C(CC(=O)O)c2cc(F)ccc2/C1=C\c1ccc([S+](C)[O-])cc1 (centres undefined) [SULINDAC], which ED50 [3] is on record?
**A.** inactive

**Q.** What about the ED50 [4] of the same molecule?
**A.** 27 mg/kg

**Q.** And the ED50 [5]?
**A.** 2.9 mg/kg

**Q.** And the ED50 [7]?
**A.** 1.7 mg/kg

**Q.** And the ED50 [8]?
**A.** 0.55 mg/kg

**Q.** And the ED50 [9]?
**A.** 45 mg/kg

**Q.** And the ED50 [14]?
**A.** 69 mg/kg

**Q.** Which ED50 [1] does the source give for CC(=O)Oc1cc(C(F)(F)F)ccc1C(=O)O [TRIFLUSAL] here?
**A.** 155 mg/kg
